Columns and labels:
[1] = system: MDA-MB-231; experiment: Inhibition of collagen synthesis in human MDA-MB-231 cells assessed as 5-[3H]-proline incorporation into proteins susceptible to action of bacterial collagenase after 24 hrs; assay type: functional, cell-based
Outline: (§1)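 Cells labelled 24 h in growth medium with 5-[³H]proline (5 μCi/mL, 28 Ci/mmol) at a range of compound concentrations. Collagen share of incorporated label found by digesting proteins with purified Clostridium histolyticum collagenase (Peterkofsky method). Cell and medium fractions combined. IC50 is the mean ± S.D. of three independent experiments run in duplicate.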

[2] = system: MDA-MB-231; experiment: Cytostatic activity against human MDA-MB-231 cells assessed as inhibition of DNA synthesis after 24 hrs by [3H]thymidine incorporation assay; assay type: functional, cell-based
Outline: (§2)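 Cells kept in DMEM with 10% FBS and penicillin/streptomycin at 37 °C. Seeded in 6-well plates and grown to about 80% confluency, in DMEM without phenol red with 10% CPSR1. Exposed to a range of concentrations plus 0.5 μCi [³H]-thymidine for 24 h at 37 °C. Cells trypsinized and washed with cold PBS until wash dpm matched the reagent control. Uptake counted by liquid scintillation as dpm/well. IC50 is mean ± S.D. of four independent experiments.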

[3] = system: MCF7; experiment: Inhibition of collagen synthesis in human MCF7 cells assessed as 5-[3H]-proline incorporation into proteins susceptible to action of bacterial collagenase after 24 hrs; assay type: functional, cell-based; outline: as §1
[4] = target: Carbonic anhydrase 2 (Homo sapiens, UniProt P00918); experiment: Inhibition of human carbonic anhydrase 2-mediated CO2 hydration preincubated for 15 mins by stopped-flow assay
[5] = target: Carbonic anhydrase 9 (Homo sapiens, UniProt Q16790); experiment: Inhibition of human carbonic anhydrase 9-mediated CO2 hydration preincubated for 15 mins by stopped-flow assay
[6] = target: Carbonic anhydrase 12 (Homo sapiens, UniProt O43570); experiment: Inhibition of human carbonic anhydrase 12-mediated CO2 hydration preincubated for 15 mins by stopped-flow assay
Sequence of Carbonic anhydrase 12 (O43570 whole entry): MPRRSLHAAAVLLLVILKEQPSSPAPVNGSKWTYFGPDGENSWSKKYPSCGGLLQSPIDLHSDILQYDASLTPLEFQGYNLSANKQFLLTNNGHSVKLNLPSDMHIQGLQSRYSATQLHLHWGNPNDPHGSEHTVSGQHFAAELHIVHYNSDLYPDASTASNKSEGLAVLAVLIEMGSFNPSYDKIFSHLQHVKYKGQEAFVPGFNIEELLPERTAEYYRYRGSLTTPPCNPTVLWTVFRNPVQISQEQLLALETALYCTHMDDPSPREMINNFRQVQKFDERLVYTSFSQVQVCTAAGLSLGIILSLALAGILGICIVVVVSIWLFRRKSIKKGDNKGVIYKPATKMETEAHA

[7] = system: MCF7; experiment: Cytostatic activity against human MCF7 cells assessed as inhibition of DNA synthesis after 24 hrs by [3H]thymidine incorporation assay; assay type: functional, cell-based; outline: as §2
[8] = target: Carbonic anhydrase 1 (Homo sapiens, UniProt P00915); experiment: Inhibition of human carbonic anhydrase 1-mediated CO2 hydration preincubated for 15 mins by stopped-flow assay
Sequence of Carbonic anhydrase 1 (P00915 whole entry): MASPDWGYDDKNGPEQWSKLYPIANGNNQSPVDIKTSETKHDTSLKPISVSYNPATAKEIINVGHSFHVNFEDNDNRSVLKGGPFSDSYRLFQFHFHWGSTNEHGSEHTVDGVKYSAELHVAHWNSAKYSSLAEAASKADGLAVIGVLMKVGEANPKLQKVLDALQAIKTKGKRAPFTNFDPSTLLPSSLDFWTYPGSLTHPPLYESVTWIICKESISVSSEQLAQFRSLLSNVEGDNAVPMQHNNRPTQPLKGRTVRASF

[9] = system: MCF7; experiment: Cytotoxicity against human MCF7 cells assessed as growth inhibition after 24 hrs by MTT assay; assay type: functional, cell-based; details: for IC50: MCF7, 24 h
Outline: (§3)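 Confluent cells in 6-well plates treated 24 h with a range of concentrations, then washed with PBS. MTT (0.5 mg/ml in PBS) added for 4 h at 37 °C, 5% CO₂. Dye dissolved in 0.1 mol/l HCl in isopropanol and read at 570 nm. Viability given as % of untreated control, run in triplicate. IC50 taken from dose-response curves as 50% viable cells versus control.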

[10] = system: MDA-MB-231; experiment: Cytotoxicity against human MDA-MB-231 cells assessed as growth inhibition after 24 hrs by MTT assay; assay type: functional, cell-based; details: for IC50: MDA-MB-231, 24 h; outline: as §3

Cc1nn(C)c2nnc(Nc3ccc(S(=O)(=O)N4CCCCC4)cc3)nc12
IC50 [1]: 145 µM | inhibition [2]: Dose-dependent effect | IC50 [3]: 163 µM | Ki [4]: 492 nM | Ki [5]: > 50000 nM | Ki [6]: 6.2 nM | inhibition [7]: Dose-dependent effect | Ki [8]: > 50 µM

Cc1nn(C)c2nnc(Nc3ccc(S(N)(=O)=O)cc3)nc12
Ki [4]: 8 nM | Ki [5]: 43.8 nM | Ki [6]: 7.9 nM | Ki [8]: 0.27 µM

Cc1nn(C)c2nnc(Nc3ccc(S(=O)(=O)N4CCOCC4)cc3)nc12
IC50 [1]: > 200 µM | inhibition [2]: Dose-dependent effect | IC50 [3]: > 200 µM | inhibition [7]: Dose-dependent effect

Cc1nn(C)c2nnc(Nc3ccccc3)nc12
Ki [4]: 826 nM | Ki [5]: 82 nM | Ki [6]: 9 nM | Ki [8]: > 50 µM

CCOc1ccc(S(=O)(=O)NCCO)cc1-c1nnc2c(n1)c(C)nn2C
IC50 [2]: > 200 µM | inhibition [2]: Dose-dependent effect | IC50 [7]: > 200 µM | inhibition [7]: Dose-dependent effect | growth inhibition (GI) [9]: Dose-dependent effect | IC50 [9]: > 200 µM | growth inhibition (GI) [10]: Dose-dependent effect | IC50 [10]: > 200 µM

Cc1nn(C)c2nnc(S(C)(=O)=O)nc12
Ki [4]: 774 nM | Ki [5]: 89 nM | Ki [6]: 6.6 nM | Ki [8]: > 50 µM

CCOc1ccc(S(=O)(=O)N2CCCCC2)cc1-c1nnc2c(n1)c(C)nn2C
IC50 [2]: 126 µM | inhibition [2]: Dose-dependent effect | IC50 [7]: 112 µM | inhibition [7]: Dose-dependent effect | growth inhibition (GI) [9]: Dose-dependent effect | IC50 [9]: 105 µM | growth inhibition (GI) [10]: Dose-dependent effect | IC50 [10]: 98 µM

CCOc1ccc(S(=O)(=O)N2CCOCC2)cc1-c1nnc2c(n1)c(C)nn2C
IC50 [2]: 160 µM | inhibition [2]: Dose-dependent effect | IC50 [7]: 148 µM | inhibition [7]: Dose-dependent effect | growth inhibition (GI) [9]: Dose-dependent effect | IC50 [9]: 181 µM | growth inhibition (GI) [10]: Dose-dependent effect | IC50 [10]: 189 µM

Cc1nn(C)c2nnc(Nc3ccc(S(=O)(=O)NCCO)cc3)nc12
IC50 [1]: > 200 µM | inhibition [2]: Dose-dependent effect | IC50 [3]: > 200 µM | Ki [4]: 772 nM | Ki [5]: 26.5 nM | Ki [6]: 7.5 nM | inhibition [7]: Dose-dependent effect | Ki [8]: > 50 µM

O=C(O)CCCc1ccc(N(CCCl)CCCl)cc1 [CHLORAMBUCIL]
IC50 [1]: 72 µM | inhibition [2]: Dose-dependent effect | IC50 [3]: 52 µM | inhibition [7]: Dose-dependent effect | growth inhibition (GI) [9]: Dose-dependent effect | growth inhibition (GI) [10]: Dose-dependent effect

Cc1nn(C)c2nnc(Nc3ccc(S(=O)(=O)N4CCCNCC4)cc3)nc12
IC50 [1]: 135 µM | inhibition [2]: Dose-dependent effect | IC50 [3]: 133 µM | Ki [4]: 918 nM | Ki [5]: > 50000 nM | Ki [6]: 5.9 nM | inhibition [7]: Dose-dependent effect | Ki [8]: > 50 µM

Cc1nn(C)c2nnc(Nc3ccc(S(=O)(=O)N4CCCC4)cc3)nc12
IC50 [1]: > 200 µM | inhibition [2]: Dose-dependent effect | IC50 [3]: > 200 µM | Ki [4]: 6.3 nM | Ki [5]: 652 nM | Ki [6]: 8.1 nM | inhibition [7]: Dose-dependent effect | Ki [8]: > 50 µM

Cc1nn(C)c2nnc(Nc3ccc(S(=O)(=O)NCCN4CCOCC4)cc3)nc12
IC50 [1]: 137 µM | inhibition [2]: Dose-dependent effect | IC50 [3]: 140 µM | Ki [4]: 719 nM | Ki [5]: 824 nM | Ki [6]: 6.2 nM | inhibition [7]: Dose-dependent effect | Ki [8]: > 50 µM

CCOc1ccc(S(=O)(=O)NCCN2CCOCC2)cc1-c1nnc2c(n1)c(C)nn2C
IC50 [2]: 156 µM | inhibition [2]: Dose-dependent effect | IC50 [7]: 145 µM | inhibition [7]: Dose-dependent effect | growth inhibition (GI) [9]: Dose-dependent effect | IC50 [9]: 132 µM | growth inhibition (GI) [10]: Dose-dependent effect | IC50 [10]: 136 µM

Cc1nn(C)c2nnc(Nc3ccc(S(=O)(=O)NCCN)cc3)nc12
IC50 [1]: 95 µM | inhibition [2]: Dose-dependent effect | IC50 [3]: 112 µM | Ki [4]: 62.1 nM | Ki [5]: 23.7 nM | Ki [6]: 7.1 nM | inhibition [7]: Dose-dependent effect | Ki [8]: > 50 µM

Cc1nn(C)c2nnc(Nc3ccc(S(=O)(=O)N4CCN(C)CC4)cc3)nc12
IC50 [1]: 58 µM | inhibition [2]: Dose-dependent effect | IC50 [3]: 47 µM | Ki [4]: 667 nM | Ki [5]: > 50000 nM | Ki [6]: 5.3 nM | inhibition [7]: Dose-dependent effect | Ki [8]: > 50 µM

CCOc1ccc(S(=O)(=O)N2CCCNCC2)cc1-c1nnc2c(n1)c(C)nn2C
IC50 [2]: 115 µM | inhibition [2]: Dose-dependent effect | IC50 [7]: 129 µM | inhibition [7]: Dose-dependent effect | growth inhibition (GI) [9]: Dose-dependent effect | IC50 [9]: 123 µM | growth inhibition (GI) [10]: Dose-dependent effect | IC50 [10]: 130 µM

CCOc1ccc(S(=O)(=O)N2CCN(C)CC2)cc1-c1nnc2c(n1)c(C)nn2C
IC50 [2]: 152 µM | inhibition [2]: Dose-dependent effect | IC50 [7]: 140 µM | inhibition [7]: Dose-dependent effect | growth inhibition (GI) [9]: Dose-dependent effect | IC50 [9]: 110 µM | growth inhibition (GI) [10]: Dose-dependent effect | IC50 [10]: 115 µM

CCOc1ccc(S(=O)(=O)N2CCCC2)cc1-c1nnc2c(n1)c(C)nn2C
IC50 [2]: 159 µM | inhibition [2]: Dose-dependent effect | IC50 [7]: 130 µM | inhibition [7]: Dose-dependent effect | growth inhibition (GI) [9]: Dose-dependent effect | IC50 [9]: 112 µM | growth inhibition (GI) [10]: Dose-dependent effect | IC50 [10]: 120 µM

CCOc1ccc(S(=O)(=O)N2CCNCC2)cc1-c1nnc2c(n1)c(C)nn2C
IC50 [2]: 164 µM | inhibition [2]: Dose-dependent effect | IC50 [7]: 150 µM | inhibition [7]: Dose-dependent effect | growth inhibition (GI) [9]: Dose-dependent effect | IC50 [9]: 172 µM | growth inhibition (GI) [10]: Dose-dependent effect | IC50 [10]: 182 µM

CCOc1ccc(S(=O)(=O)NCCN)cc1-c1nnc2c(n1)c(C)nn2C
IC50 [2]: 200 µM | inhibition [2]: Dose-dependent effect | IC50 [7]: > 200 µM | inhibition [7]: Dose-dependent effect | growth inhibition (GI) [9]: Dose-dependent effect | IC50 [9]: 190 µM | growth inhibition (GI) [10]: Dose-dependent effect | IC50 [10]: > 200 µM

Cc1nn(C)c2nnc(Nc3ccc(S(=O)(=O)N4CCNCC4)cc3)nc12
IC50 [1]: 180 µM | inhibition [2]: Dose-dependent effect | IC50 [3]: 175 µM | Ki [4]: 703 nM | Ki [5]: > 50000 nM | Ki [6]: 5.7 nM | inhibition [7]: Dose-dependent effect | Ki [8]: > 50 µM
